Screening results (PubChem BioAssay)
Rev-erbA mod: Rev-erb alpha (human) modulation | Rev-erbα–FITC-DNA binding, fluorescence polarization, 90 min | 370,000 compounds, 0.79% hits | activity, % at 10 µM;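 active = activity above about 14%, limit read from the data; passing the limit was not always enough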
Target sequence (P20393 whole entry, looked up): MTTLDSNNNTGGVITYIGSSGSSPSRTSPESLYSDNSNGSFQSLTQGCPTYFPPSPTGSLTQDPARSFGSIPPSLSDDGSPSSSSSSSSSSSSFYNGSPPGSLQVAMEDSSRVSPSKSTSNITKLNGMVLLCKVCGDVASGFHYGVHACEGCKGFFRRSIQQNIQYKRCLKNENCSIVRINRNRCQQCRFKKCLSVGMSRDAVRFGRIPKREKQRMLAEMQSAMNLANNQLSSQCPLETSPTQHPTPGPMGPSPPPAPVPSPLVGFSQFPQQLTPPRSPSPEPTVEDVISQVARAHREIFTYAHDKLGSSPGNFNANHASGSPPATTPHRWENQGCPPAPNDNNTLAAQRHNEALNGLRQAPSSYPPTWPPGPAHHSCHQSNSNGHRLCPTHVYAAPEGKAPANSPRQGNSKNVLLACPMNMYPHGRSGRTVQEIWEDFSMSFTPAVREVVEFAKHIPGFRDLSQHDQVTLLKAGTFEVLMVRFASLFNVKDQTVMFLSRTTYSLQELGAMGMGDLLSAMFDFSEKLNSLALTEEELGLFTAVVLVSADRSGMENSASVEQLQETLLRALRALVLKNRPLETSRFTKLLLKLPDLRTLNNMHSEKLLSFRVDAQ
Rin1 Abl inh: blocks binding of human Rin1 to Abl. TR-FRET Rin1/Abl binding, biochemical. inhibition, % at 7.35 µM. 360,000 compounds, 0.4% hits. AID 588664; in the data active = inhibition above about 5%, passing the limit was not always enough
TbMetRS inhib: Trypanosoma brucei MetRS inhibition; purified T. brucei MetRS, ATP depletion, Kinase-Glo luminescence; inhibition, % at 11.9 µM; 360,000 compounds, 0.4% hits;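 active = inhibition above a per-plate cutoff of the control wells' mean inhibition plus 3 SD, cut at about 5.5% in these data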
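Measured by: Kinase-Glo luciferase luminescence reporting remaining unconsumed ATP. Material: purified T. brucei MetRS enzyme. Doses: 11.9 µM compound single dose, 0.9% DMSO. Medium: HEPES buffer containing pyrophosphatase, BSA, spermine, DTT. Times: 15 min preincubation, 2 h reaction, all 25 °C. Reagent: methionine, ATP and bulk E. coli tRNA.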
PG9 Ab binder: PG9 antibody binding by small molecule | inhibition, % at 6.7 µM | 360,000 compounds, 0.43% hits | TR-FRET gp120-PG9 antibody binding; in the data active = inhibition above about 8.5%
Rin1-Abl confirm: Rin1-Abl interaction inhibition confirmation; TR-FRET Rin1-Abl binding, purified proteins; shares compounds with Rin1 Abl inh; 1,300 compounds, 49% hits; inhibition, % at 7.35 µM; AID 602124
GFP quench: quenches GFP fluorescence, counter-screen for Rin1-Abl inhibitors | shares compounds with Rin1 Abl inh | inhibition, % at 6.75 µM | inhibitors/quenchers counterscreen | 1,300 compounds, 8.5% hits | AID 602125;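 also: ABL1-eGFP fusion protein alone without its partner RIN1-SBP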
TbMetRS confirm: Trypanosoma brucei MetRS inhibition confirmed; shares compounds with TbMetRS inhib; T. brucei MetRS enzyme, luminescence (ATP depletion); inhibition, % at 11.9 µM; 1,400 compounds, 93% hits; AID 624412; in the data active = inhibition above about 7%
Jurkat cytotox: kills Jurkat cells in T. brucei MetRS counterscreen. shares compounds with TbMetRS inhib. Jurkat cells viability, ATP luminescence. inhibition, % at 8.3 µM. 1,400 compounds, 12% hits; in the data active = inhibition above about 15%
Tb MetRS inh FP: orthogonal test for Trypanosoma brucei MetRS inhibitors; AID 651607; shares compounds with TbMetRS inhib; 1,400 compounds, 44% hits; inhibition, % at 11.9 µM; purified T. brucei MetRS, fluorescence polarization; in the data active = inhibition above about 17%
PG9 binder conf: PG9 antibody binding, confirmed. shares compounds with PG9 Ab binder. TR-FRET PG9 antibody binding, biochemical. inhibition, % at 6.7 µM. 1,500 compounds, 90% hits; in the data active = inhibition above about 9%
PGV04 counter: binds control antibody PGV04 in PG9 binder counter-screen. shares compounds with PG9 Ab binder. TR-FRET PGV04 antibody-gp120 binding, biochemical. inhibition, % at 6.7 µM. 1,500 compounds, 95% hits. AID 651604; in the data active = inhibition above about 9.5%
Rev-erbA confirm: confirmation of modulators of human Rev-erb alpha DNA binding. activation, % at 25 µM. 3,000 compounds, 61% hits. shares compounds with Rev-erbA mod. Rev-erb alpha FITC-DNA binding, fluorescence polarization, 90 min;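 active = activation at or above a set limit, or at least 3 SD above the negative control mean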
Each line names hits and unclear results; the compound was inactive in the other large screens (follow-up assays come after a bar, where shown). Shown are actives, neighbours in structure and some others; about 1.8% of the full set was active somewhere. Rule as the data show it, unless noted: active = inhibition above about 6.5%; inactive = the rest.

COC(=O)C=CC(=NNc1ccccc1)c1ccccc1	Rin1 Abl inh 9.1 | Rin1-Abl confirm inactive | GFP quench inactive
O=C(NCCN1CCOCC1)c1cc(-c2ccc(Br)cc2)on1	none
CCCN1CCCc2ccccc21	none
COc1ccc(SCCCn2c(=O)c3c(ncn3C)n(C)c2=O)cc1	Rin1 Abl inh 7.7 | Rin1-Abl confirm inactive | GFP quench inactive
C[C@H](NC(=O)c1ncn2c1c(=O)[nH]c1ccc(Br)cc12)c1ccccc1	Rev-erbA mod 133, Rin1 Abl inh 7.9, PG9 Ab binder 20 | Rin1-Abl confirm inactive | GFP quench inactive | PG9 binder conf 43 | PGV04 counter 52 | Rev-erbA confirm 24
O=C(Nc1ccc(Cl)cn1)c1ccc2c(Cl)c3c(nc2c1)CCC3	none
COc1ccc(-n2c(Cn3c(=O)sc4ccccc43)nnc2SCC(=O)N2CCOCC2)cc1	Rin1 Abl inh 6.5 | Rin1-Abl confirm inactive | GFP quench inactive
O=C(CSc1nnc(Cn2c(=O)sc3ccccc32)n1-c1ccccc1)Nc1nccs1	Rin1 Abl inh 9.6 | Rin1-Abl confirm inactive | GFP quench inactive
Cc1nnc(NCc2cccc(Cl)c2)c2ccccc12	TbMetRS inhib 12 | TbMetRS confirm 19 | Jurkat cytotox inactive | Tb MetRS inh FP inactive
O=c1[nH]c(Nc2ccccc2)cc2ccccc12	Rin1 Abl inh 5.6, TbMetRS inhib 8.1 | Rin1-Abl confirm inactive | GFP quench inactive | TbMetRS confirm inactive | Jurkat cytotox inactive | Tb MetRS inh FP inactive
CN(C)c1ccc(-c2[nH][nH]c(=O)c2NC(=O)c2ccccn2)cc1	Rin1 Abl inh 34, TbMetRS inhib 28 | Rin1-Abl confirm 11 | GFP quench inactive | TbMetRS confirm inactive | Jurkat cytotox inactive | Tb MetRS inh FP inactive
C[C@H]1C(c2ccccc2F)O[C@]2(C[C@H](O)c3c(ccc4ccccc34)O2)C[C@@H]1O (some centres not stated)	none (no result: Rin1 Abl inh, TbMetRS inhib, PG9 Ab binder)
O=C1CN(C(=O)COc2ccccc2)CCN1	Rin1 Abl inh 8.5 | Rin1-Abl confirm inactive | GFP quench inactive
CC1C(=O)N2CCCc3cc(S(=O)(=O)N4CCN(c5ccccc5F)CC4)cc1c32 (configuration not stated)	none
O=C(Cc1cccc(NC(=O)C2CCN(C(=O)C3CCCC3)CC2)c1)Nc1cccc(C(=O)N2CCCCC2)c1	none
CCC(=O)Nc1ccc(-c2nnc(SCC(=O)Nc3nccs3)n2C)cc1	Rin1 Abl inh 7.2 | Rin1-Abl confirm inactive | GFP quench inactive
O=C(NCc1cccc(Cl)c1)c1ccc2c(c1)SC1=NS(=O)(=O)CCN12	TbMetRS inhib 6.1 | TbMetRS confirm 15 | Jurkat cytotox inactive | Tb MetRS inh FP inactive
O=C(CCCOc1ccc(Cl)cc1Cl)N1CCN(c2ccccn2)CC1	TbMetRS inhib 12 | TbMetRS confirm 20 | Jurkat cytotox inactive | Tb MetRS inh FP inactive
CCCCOC(=O)c1ccc(NC(=O)COC(=O)c2ccc3ncsc3c2)cc1	none
Cc1ccc(-c2nnc(SCC(=O)Nc3nccs3)n2N)cc1	Rin1 Abl inh 8.0 | Rin1-Abl confirm 9.9 | GFP quench inactive
O=C(COc1ccc(Cl)cc1Cl)NNC(=S)NCc1ccco1	TbMetRS inhib 6.4 | TbMetRS confirm inactive | Jurkat cytotox inactive | Tb MetRS inh FP inactive
Nc1ccc2c(c1)C(=O)C(=O)c1ccccc1-2	Rin1 Abl inh 10, TbMetRS inhib 22 | Rin1-Abl confirm inactive | GFP quench inactive | TbMetRS confirm 15 | Jurkat cytotox 97 | Tb MetRS inh FP inactive
N=C1C=CC(=C(c2ccc(N)cc2)c2ccc(N)cc2)C=C1	none
COc1ccc(-n2ncc3c(N4CCCCC4)ncnc32)cc1	Rin1 Abl inh 6.1 (no result: Rev-erbA mod, PG9 Ab binder) | Rin1-Abl confirm inactive | GFP quench inactive
CC(=O)Nc1cccc(-c2ccnc3c2CC(C(=O)NCCC(F)(F)F)O3)c1 (configuration not stated)	none
O=[N+]([O-])c1ccc(NCCNc2ccc(Cl)nn2)cc1	TbMetRS inhib 11 | TbMetRS confirm 18 | Jurkat cytotox inactive | Tb MetRS inh FP inactive
COc1ccc(CCN(C)S(=O)(=O)c2cn(C)c(=O)n(C)c2=O)cc1OC	none
S=c1[nH]cnc2sc(-c3ccccc3)cc12	none
CC(=O)NC(C)(c1ccccc1)c1nc(-c2cnc3ccccc3c2)cs1 (configuration not stated)	none
CCCCc1cc2c(c(NC(=O)CC)n1)c(=O)oc1ccccc12	none
CCCCn1c(NS(=O)(=O)c2ccccc2)c(S(=O)(=O)c2ccc(C)cc2)c2nc3ccccc3nc21	Rin1 Abl inh 22, TbMetRS inhib 16 | Rin1-Abl confirm 11 | GFP quench inactive | TbMetRS confirm 12 | Jurkat cytotox inactive | Tb MetRS inh FP inactive
COc1ccc(NS(=O)(=O)c2ccc(C)c(C(=O)N3CCCCCCC3)c2)cc1	none
CN(C)c1ccc(-c2[nH][nH]c(=O)c2NC(=O)c2ccc3ccccc3n2)cc1	Rin1 Abl inh 36, TbMetRS inhib 13 | Rin1-Abl confirm 10 | GFP quench inactive | TbMetRS confirm inactive | Jurkat cytotox inactive | Tb MetRS inh FP inactive
O=C(C1CCC1)N1CCc2cc(S(=O)(=O)C3CCN(Cc4ccc(F)cc4)CC3)ccc21	none (no result: Rin1 Abl inh, TbMetRS inhib, PG9 Ab binder)
O=C(CC(=O)Nc1cccc(Cl)c1)N/N=C\c1ccccc1	TbMetRS inhib 36 | TbMetRS confirm 82 | Jurkat cytotox inactive | Tb MetRS inh FP 51
COc1ccc(CN2C(=O)c3cccnc3C2=O)cc1S(=O)(=O)N(C)c1cccc(C)c1	none
O=C(O)c1ccc(/C=C2/SC(=S)N(Cc3ccccc3)C2=O)cc1	none
COc1ccc(CCCc2nnc(SCC(=O)Nc3nccs3)n2C)cc1C	Rin1 Abl inh 8.4 | Rin1-Abl confirm inactive | GFP quench inactive
